From ChEMBL document CHEMBL1153264, “(1,2,3-Triazol-4-yl)benzenamines: synthesis and activity against VEGF receptors 1 and 2” (Bioorg Med Chem Lett, 2009)
Calls of active or inactive are those of the source.

What was measured:
[1] = molecular target: T1, Vascular endothelial growth factor receptor 2 (Homo sapiens, UniProt P35968); experiment: Inhibition of VEGFR2 by HTRF assay in presence of 2 uM ATP
In short: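 HTRF kinase assay with KDR enzyme (3–4 ng) and biotinylated pGAT substrate. ATP added to start, 45 min at RT. Stopped with EDTA/KF buffer plus Eu-cryptate anti-phosphotyrosine antibody, 2 h RT, then HTRF read. IC50 from 10-point log concentration curves, mean of at least two duplicate runs.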

[2] = molecular target: Vascular endothelial growth factor receptor 1 (Homo sapiens, UniProt P17948); experiment: Inhibition of VEGFR1 by HTRF assay
Sequence of Vascular endothelial growth factor receptor 1 (P17948 whole entry): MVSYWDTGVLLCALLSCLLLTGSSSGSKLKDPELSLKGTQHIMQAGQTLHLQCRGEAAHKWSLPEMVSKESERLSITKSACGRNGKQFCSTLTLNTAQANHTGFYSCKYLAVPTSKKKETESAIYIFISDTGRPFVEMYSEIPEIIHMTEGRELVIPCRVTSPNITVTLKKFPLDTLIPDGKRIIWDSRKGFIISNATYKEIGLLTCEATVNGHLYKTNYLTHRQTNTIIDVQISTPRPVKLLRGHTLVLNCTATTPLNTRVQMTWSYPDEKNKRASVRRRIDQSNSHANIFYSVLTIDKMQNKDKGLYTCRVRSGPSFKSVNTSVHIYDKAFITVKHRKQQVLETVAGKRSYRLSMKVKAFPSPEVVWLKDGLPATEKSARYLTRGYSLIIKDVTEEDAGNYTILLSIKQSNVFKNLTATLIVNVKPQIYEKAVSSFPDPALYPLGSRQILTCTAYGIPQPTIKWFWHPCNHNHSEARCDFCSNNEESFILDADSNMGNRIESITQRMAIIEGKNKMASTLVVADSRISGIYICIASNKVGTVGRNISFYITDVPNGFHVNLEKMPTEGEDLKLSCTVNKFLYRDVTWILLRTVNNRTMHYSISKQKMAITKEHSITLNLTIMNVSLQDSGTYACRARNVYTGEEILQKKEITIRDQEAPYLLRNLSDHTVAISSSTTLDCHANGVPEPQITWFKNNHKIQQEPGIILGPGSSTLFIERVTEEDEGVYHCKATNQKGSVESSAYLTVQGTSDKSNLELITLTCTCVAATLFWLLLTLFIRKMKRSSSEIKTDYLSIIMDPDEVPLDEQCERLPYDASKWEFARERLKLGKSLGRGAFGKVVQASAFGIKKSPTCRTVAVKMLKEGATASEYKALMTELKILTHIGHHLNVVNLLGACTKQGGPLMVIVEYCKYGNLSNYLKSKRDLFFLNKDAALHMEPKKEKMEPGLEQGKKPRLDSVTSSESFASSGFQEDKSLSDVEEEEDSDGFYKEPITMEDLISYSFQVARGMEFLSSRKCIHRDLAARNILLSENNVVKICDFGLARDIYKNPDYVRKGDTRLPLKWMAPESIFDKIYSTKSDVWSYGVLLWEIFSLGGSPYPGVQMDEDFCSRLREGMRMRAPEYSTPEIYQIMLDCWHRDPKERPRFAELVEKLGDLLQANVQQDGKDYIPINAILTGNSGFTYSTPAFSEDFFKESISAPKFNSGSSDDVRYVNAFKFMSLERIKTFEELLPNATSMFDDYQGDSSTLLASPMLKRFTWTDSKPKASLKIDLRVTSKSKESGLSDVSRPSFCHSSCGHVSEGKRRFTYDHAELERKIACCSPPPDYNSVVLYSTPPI

[3] = molecular target: Hepatocyte growth factor receptor (Homo sapiens) (UniProt P08581); experiment: Inhibition of c-Met at 10 uM
Sequence of Hepatocyte growth factor receptor (Homo sapiens) (P08581 whole entry): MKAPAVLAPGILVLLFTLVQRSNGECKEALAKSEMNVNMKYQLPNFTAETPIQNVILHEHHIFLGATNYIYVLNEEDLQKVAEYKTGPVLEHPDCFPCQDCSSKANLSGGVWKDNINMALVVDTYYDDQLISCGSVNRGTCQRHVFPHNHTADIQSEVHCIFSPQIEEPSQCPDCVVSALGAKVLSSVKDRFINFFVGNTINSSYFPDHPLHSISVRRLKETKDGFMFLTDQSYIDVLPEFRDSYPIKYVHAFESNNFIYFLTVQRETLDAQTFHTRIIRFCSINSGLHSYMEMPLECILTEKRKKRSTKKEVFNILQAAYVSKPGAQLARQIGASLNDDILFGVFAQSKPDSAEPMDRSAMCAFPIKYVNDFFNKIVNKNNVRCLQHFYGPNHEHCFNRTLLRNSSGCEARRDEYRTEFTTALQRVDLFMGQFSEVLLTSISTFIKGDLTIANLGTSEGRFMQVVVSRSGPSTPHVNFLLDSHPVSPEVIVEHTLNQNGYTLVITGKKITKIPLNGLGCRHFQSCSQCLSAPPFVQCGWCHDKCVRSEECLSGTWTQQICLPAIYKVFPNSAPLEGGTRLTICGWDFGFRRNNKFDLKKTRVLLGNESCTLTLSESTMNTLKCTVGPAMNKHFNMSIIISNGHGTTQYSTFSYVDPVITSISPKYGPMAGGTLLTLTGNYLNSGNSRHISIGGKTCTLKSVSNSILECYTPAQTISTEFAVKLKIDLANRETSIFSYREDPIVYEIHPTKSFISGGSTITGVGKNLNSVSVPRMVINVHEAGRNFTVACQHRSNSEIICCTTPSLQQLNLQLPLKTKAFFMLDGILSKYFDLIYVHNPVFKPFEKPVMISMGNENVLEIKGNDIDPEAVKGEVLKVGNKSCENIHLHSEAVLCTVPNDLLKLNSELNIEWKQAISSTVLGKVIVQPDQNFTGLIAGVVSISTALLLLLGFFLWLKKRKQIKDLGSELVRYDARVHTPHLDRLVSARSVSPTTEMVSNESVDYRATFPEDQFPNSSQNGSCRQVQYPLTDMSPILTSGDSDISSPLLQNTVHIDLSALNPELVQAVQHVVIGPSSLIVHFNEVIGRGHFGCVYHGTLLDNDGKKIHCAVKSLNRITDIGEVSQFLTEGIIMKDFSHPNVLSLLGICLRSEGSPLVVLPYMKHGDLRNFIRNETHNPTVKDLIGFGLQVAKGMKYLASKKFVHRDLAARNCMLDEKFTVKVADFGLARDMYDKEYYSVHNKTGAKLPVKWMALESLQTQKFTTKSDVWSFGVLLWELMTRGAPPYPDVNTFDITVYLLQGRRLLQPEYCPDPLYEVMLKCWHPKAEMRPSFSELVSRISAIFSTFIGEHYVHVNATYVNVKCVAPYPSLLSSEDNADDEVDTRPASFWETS

[4] = molecular target: Cyclin-dependent kinase 2 (Homo sapiens) (UniProt P24941); experiment: Inhibition of Cdk2 at 10 uM
[5] = molecular target: Cyclin-dependent kinase 1 (Homo sapiens) (UniProt P06493); experiment: Inhibition of Cdk1 at 10 uM
Sequence of Cyclin-dependent kinase 1 (Homo sapiens) (P06493 whole entry, looked up): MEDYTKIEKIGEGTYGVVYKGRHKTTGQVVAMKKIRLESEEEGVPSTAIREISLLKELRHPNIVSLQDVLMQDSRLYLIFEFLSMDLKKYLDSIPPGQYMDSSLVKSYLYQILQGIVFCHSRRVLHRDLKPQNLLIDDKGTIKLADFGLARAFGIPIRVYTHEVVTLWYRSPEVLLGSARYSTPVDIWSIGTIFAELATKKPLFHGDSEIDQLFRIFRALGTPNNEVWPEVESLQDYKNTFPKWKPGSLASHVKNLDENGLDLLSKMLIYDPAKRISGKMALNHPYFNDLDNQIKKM

[6] = molecular target: Insulin-like growth factor 1 receptor (Homo sapiens) (UniProt P08069); experiment: Inhibition of IGF1R at 10 uM
[7] = molecular target: Glycogen synthase kinase-3 beta (Homo sapiens) (UniProt P49841); experiment: Inhibition of GSK3-beta at 10 uM
[8] = Inhibition of Bcr-Abl T315 mutant at 10 uM
[9] = molecular target: Fibroblast growth factor receptor 1 (Homo sapiens) (UniProt P11362); experiment: Inhibition of FGFR1 at 10 uM
[10] = Inhibition of PKA at 10 uM
[11] = molecular target: Bcr/Abl fusion protein (Homo sapiens) (UniProt P00519+P11274); experiment: Inhibition of Bcr-Abl at 10 uM; type: protein assay
[12] = molecular target: T1, Vascular endothelial growth factor receptor 2; experiment: Inhibition of VEGF-induced phosphorylation of VEGFR2 by cell-based ELISA
[13] = molecular target: Serine/threonine-protein kinase PLK1 (Homo sapiens) (UniProt P53350); experiment: Inhibition of Plk1 at 10 uM
Sequence of Serine/threonine-protein kinase PLK1 (Homo sapiens) (P53350 whole entry): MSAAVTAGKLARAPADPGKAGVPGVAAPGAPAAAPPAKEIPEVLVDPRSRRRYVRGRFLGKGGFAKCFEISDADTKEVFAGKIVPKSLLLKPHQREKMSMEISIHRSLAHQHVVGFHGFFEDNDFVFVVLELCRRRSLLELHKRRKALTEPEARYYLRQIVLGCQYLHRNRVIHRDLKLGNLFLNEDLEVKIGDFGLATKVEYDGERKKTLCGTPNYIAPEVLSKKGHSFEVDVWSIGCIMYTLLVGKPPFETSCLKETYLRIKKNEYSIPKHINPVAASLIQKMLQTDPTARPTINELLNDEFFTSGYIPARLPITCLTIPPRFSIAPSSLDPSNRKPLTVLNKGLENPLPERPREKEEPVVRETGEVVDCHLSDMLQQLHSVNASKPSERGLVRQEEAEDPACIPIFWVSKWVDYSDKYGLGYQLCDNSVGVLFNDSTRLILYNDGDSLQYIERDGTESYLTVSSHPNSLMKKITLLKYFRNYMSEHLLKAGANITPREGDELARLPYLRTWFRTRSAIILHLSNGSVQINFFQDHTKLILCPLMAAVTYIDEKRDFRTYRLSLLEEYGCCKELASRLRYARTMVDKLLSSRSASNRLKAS

[14] = molecular target: Receptor tyrosine-protein kinase erbB-2 (Homo sapiens) (UniProt P04626); experiment: Inhibition of ErbB2 at 10 uM
[15] = molecular target: Proto-oncogene tyrosine-protein kinase Src (Homo sapiens) (UniProt P12931); experiment: Inhibition of Src at 10 uM
[16] = molecular target: Macrophage-stimulating protein receptor (Homo sapiens) (UniProt Q04912); experiment: Inhibition of Ron at 10 uM
Sequence of Macrophage-stimulating protein receptor (Homo sapiens) (Q04912 25-304 limits assumed): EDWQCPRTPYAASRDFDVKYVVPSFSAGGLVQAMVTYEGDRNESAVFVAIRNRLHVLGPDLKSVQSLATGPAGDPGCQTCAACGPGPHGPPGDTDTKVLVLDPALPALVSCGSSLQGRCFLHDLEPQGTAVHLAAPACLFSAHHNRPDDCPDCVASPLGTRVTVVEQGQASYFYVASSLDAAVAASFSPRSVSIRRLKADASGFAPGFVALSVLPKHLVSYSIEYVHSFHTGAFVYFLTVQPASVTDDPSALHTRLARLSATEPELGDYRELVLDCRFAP
Sequence of Macrophage-stimulating protein receptor (Homo sapiens) (Q04912 310-1400 limits assumed): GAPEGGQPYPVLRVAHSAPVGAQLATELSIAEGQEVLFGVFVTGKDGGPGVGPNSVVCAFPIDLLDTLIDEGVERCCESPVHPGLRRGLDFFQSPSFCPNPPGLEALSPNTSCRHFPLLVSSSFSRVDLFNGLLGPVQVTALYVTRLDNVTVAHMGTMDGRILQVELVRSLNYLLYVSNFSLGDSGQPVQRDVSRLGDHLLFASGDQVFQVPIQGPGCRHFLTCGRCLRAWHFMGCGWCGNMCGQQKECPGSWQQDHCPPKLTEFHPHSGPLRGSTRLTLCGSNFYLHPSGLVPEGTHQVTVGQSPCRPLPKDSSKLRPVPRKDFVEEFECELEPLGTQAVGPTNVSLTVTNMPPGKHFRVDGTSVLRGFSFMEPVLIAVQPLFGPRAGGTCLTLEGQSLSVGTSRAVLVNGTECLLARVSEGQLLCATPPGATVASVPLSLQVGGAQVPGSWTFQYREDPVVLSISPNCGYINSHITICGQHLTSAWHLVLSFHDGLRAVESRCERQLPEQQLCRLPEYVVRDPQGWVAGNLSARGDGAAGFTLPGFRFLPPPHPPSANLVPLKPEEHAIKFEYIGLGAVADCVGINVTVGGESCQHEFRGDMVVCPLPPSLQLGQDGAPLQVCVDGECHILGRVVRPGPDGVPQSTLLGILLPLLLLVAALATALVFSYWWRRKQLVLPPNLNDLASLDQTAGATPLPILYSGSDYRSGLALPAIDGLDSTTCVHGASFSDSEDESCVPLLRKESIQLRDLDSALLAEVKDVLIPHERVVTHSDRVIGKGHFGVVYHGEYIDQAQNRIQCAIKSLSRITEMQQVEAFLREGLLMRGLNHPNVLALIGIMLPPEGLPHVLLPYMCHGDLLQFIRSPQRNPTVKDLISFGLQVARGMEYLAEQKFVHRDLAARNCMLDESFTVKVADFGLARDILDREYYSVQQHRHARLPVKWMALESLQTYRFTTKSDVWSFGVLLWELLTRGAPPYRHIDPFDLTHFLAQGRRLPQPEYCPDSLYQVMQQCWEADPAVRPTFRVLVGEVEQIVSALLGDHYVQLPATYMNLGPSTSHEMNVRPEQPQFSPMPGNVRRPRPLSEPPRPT

[17] = molecular target: Receptor-type tyrosine-protein kinase FLT3 (Homo sapiens) (UniProt P36888); experiment: Inhibition of Flt3 at 10 uM
[18] = molecular target: Epidermal growth factor receptor (Homo sapiens) (UniProt P00533); experiment: Inhibition of EGFR at 10 uM
[19] = molecular target: Aurora kinase B (Homo sapiens) (UniProt Q96GD4); experiment: Inhibition of Aurora B at 10 uM
[20] = molecular target: Insulin receptor (Homo sapiens) (UniProt P06213); experiment: Inhibition of IR at 10 uM
[21] = molecular target: T2, Aurora kinase A (Homo sapiens) (UniProt O14965); experiment: Inhibition of Aurora A at 10 uM
T2 sequence (whole entry): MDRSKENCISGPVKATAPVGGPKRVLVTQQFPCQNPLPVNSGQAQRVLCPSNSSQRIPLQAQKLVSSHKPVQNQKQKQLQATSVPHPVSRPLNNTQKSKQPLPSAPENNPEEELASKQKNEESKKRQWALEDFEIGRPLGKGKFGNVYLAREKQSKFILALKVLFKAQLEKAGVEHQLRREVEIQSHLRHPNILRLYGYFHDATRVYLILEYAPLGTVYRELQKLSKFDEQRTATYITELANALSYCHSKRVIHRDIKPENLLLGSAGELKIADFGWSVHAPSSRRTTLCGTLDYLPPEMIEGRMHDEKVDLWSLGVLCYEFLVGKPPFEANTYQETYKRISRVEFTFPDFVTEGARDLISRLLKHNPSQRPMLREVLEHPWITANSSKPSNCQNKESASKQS

O=C(Nc1ccc(C(F)(F)F)cc1)c1[nH]nnc1NCc1ccncc1
> 10000 nM: IC50 [1] | IC50 [2]

FC(F)(F)c1cccc(-n2cc(-c3ccccc3NCc3ccnc4ccccc34)nn2)c1
160 nM: IC50 [1]
< 30%: inhibition [3] | inhibition [4] | inhibition [5] | inhibition [6] | inhibition [7] | inhibition [8] | inhibition [9] | inhibition [10] | inhibition [11] | inhibition [13] | inhibition [14] | inhibition [15] | inhibition [16] | inhibition [17] | inhibition [18] | inhibition [19] | inhibition [20] | inhibition [21]
210 nM: IC50 [2]
310 nM: IC50 [12]

Clc1cccc(-n2cc(-c3ccccc3NCc3ccnc4ccccc34)nn2)c1
190 nM: IC50 [1]
< 30%: inhibition [3] | inhibition [4] | inhibition [5] | inhibition [6] | inhibition [7] | inhibition [8] | inhibition [9] | inhibition [10] | inhibition [11] | inhibition [13] | inhibition [14] | inhibition [15] | inhibition [16] | inhibition [17] | inhibition [18] | inhibition [19] | inhibition [20] | inhibition [21]
270 nM: IC50 [12]
170 nM: IC50 [2]

FC(F)(F)c1cccc(-n2cc(-c3ccccc3NCc3ccccn3)nn2)c1
< 30%: inhibition [3] | inhibition [4] | inhibition [5] | inhibition [6] | inhibition [7] | inhibition [8] | inhibition [9] | inhibition [10] | inhibition [11] | inhibition [13] | inhibition [14] | inhibition [15] | inhibition [16] | inhibition [17] | inhibition [18] | inhibition [19] | inhibition [20] | inhibition [21]
> 10000 nM: IC50 [12] | IC50 [1] | IC50 [2]

O=C(Nc1cccc(C(F)(F)F)c1)c1nn[nH]c1NCc1ccncc1
5000 nM: IC50 [1]
inactive: Activity [12]

FC(F)(F)c1ccc(-n2cc(-c3ccccc3NCc3ccncc3)nn2)cc1
< 30%: inhibition [3] | inhibition [4] | inhibition [5] | inhibition [6] | inhibition [7] | inhibition [8] | inhibition [9] | inhibition [10] | inhibition [11] | inhibition [13] | inhibition [14] | inhibition [15] | inhibition [16] | inhibition [17] | inhibition [18] | inhibition [19] | inhibition [20] | inhibition [21]
590 nM: IC50 [1]
660 nM: IC50 [2]
1920 nM: IC50 [12]

FC(F)(F)c1cccc(-n2cc(-c3ccccc3NCc3ccc4c(c3)OCO4)nn2)c1
> 10000 nM: IC50 [12] | IC50 [1] | IC50 [2]
< 30%: inhibition [3] | inhibition [4] | inhibition [5] | inhibition [6] | inhibition [7] | inhibition [8] | inhibition [9] | inhibition [10] | inhibition [11] | inhibition [13] | inhibition [14] | inhibition [15] | inhibition [16] | inhibition [17] | inhibition [18] | inhibition [19] | inhibition [20] | inhibition [21]

FC(F)(F)c1ccc(-n2cc(-c3ccccc3NCc3ccncc3)nn2)cc1Cl
2920 nM: IC50 [12]
1130 nM: IC50 [2]
930 nM: IC50 [1]
< 30%: inhibition [3] | inhibition [4] | inhibition [5] | inhibition [6] | inhibition [7] | inhibition [8] | inhibition [9] | inhibition [10] | inhibition [11] | inhibition [13] | inhibition [14] | inhibition [15] | inhibition [16] | inhibition [17] | inhibition [18] | inhibition [19] | inhibition [20] | inhibition [21]

FC(F)(F)c1cc(-n2cc(-c3ccccc3NCc3ccncc3)nn2)ccc1Cl
440 nM: IC50 [1]
780 nM: IC50 [12]
< 30%: inhibition [3] | inhibition [4] | inhibition [5] | inhibition [6] | inhibition [7] | inhibition [8] | inhibition [9] | inhibition [10] | inhibition [11] | inhibition [13] | inhibition [14] | inhibition [15] | inhibition [16] | inhibition [17] | inhibition [18] | inhibition [19] | inhibition [20] | inhibition [21]
510 nM: IC50 [2]

Clc1cccc(-n2cc(-c3ccccc3NCc3c[nH]cn3)nn2)c1
> 10000 nM: IC50 [12] | IC50 [1] | IC50 [2]
< 30%: inhibition [3] | inhibition [4] | inhibition [5] | inhibition [6] | inhibition [7] | inhibition [8] | inhibition [9] | inhibition [10] | inhibition [11] | inhibition [13] | inhibition [14] | inhibition [15] | inhibition [16] | inhibition [17] | inhibition [18] | inhibition [19] | inhibition [20] | inhibition [21]

O=C(Nc1ccc(Cl)cc1)c1nn[nH]c1NCc1ccncc1
> 10000 nM: IC50 [1] | IC50 [2]

c1ccc(-c2cn(-c3ccc4[nH]ncc4c3)nn2)c(NCc2ccncc2)c1
650 nM: IC50 [2]
< 30%: inhibition [3] | inhibition [4] | inhibition [5] | inhibition [6] | inhibition [7] | inhibition [8] | inhibition [9] | inhibition [10] | inhibition [11] | inhibition [13] | inhibition [14] | inhibition [15] | inhibition [16] | inhibition [17] | inhibition [18] | inhibition [19] | inhibition [20] | inhibition [21]
2330 nM: IC50 [12]
680 nM: IC50 [1]

Cc1cc(-n2cc(-c3ccccc3NCc3ccncc3)nn2)ccc1C(F)(F)F
2020 nM: IC50 [12]
< 30%: inhibition [3] | inhibition [4] | inhibition [5] | inhibition [6] | inhibition [7] | inhibition [8] | inhibition [9] | inhibition [10] | inhibition [11] | inhibition [13] | inhibition [14] | inhibition [15] | inhibition [16] | inhibition [17] | inhibition [18] | inhibition [19] | inhibition [20] | inhibition [21]
980 nM: IC50 [1]
860 nM: IC50 [2]

FC(F)(F)Oc1cccc(-n2cc(-c3ccccc3NCc3ccncc3)nn2)c1
72 nM: IC50 [2]
85 nM: IC50 [12]
66 nM: IC50 [1]
< 30%: inhibition [3] | inhibition [4] | inhibition [5] | inhibition [6] | inhibition [7] | inhibition [8] | inhibition [9] | inhibition [10] | inhibition [11] | inhibition [13] | inhibition [14] | inhibition [15] | inhibition [16] | inhibition [17] | inhibition [18] | inhibition [19] | inhibition [20] | inhibition [21]

Fc1ccc(CNc2ccccc2-c2cn(-c3cccc(Cl)c3)nn2)cc1F
< 30%: inhibition [3] | inhibition [4] | inhibition [5] | inhibition [6] | inhibition [7] | inhibition [8] | inhibition [9] | inhibition [10] | inhibition [11] | inhibition [13] | inhibition [14] | inhibition [15] | inhibition [16] | inhibition [17] | inhibition [18] | inhibition [19] | inhibition [20] | inhibition [21]

O=C(Nc1cccc(Cl)c1)c1nn[nH]c1NCc1ccncc1
5000 nM: IC50 [1]
inactive: Activity [12]
